Measured values published in ChEMBL document CHEMBL2331355, “Synthesis, structure activity relationship and mode of action of 3-substitutedphenyl-1-(2,2,8,8-tetramethyl-3,4,9,10-tetrahydro-2H,8H-pyrano[2,3-f]chromen-6-yl)-propenones as novel anticancer agents in human leukaemia HL-60 cells” (Eur J Med Chem, 2013).

Columns and labels:
Assay type in all cases: functional
PC-3 [1] = test: Growth inhibition of human PC3 cells at 10 uM after 48 hrs by MTT assay; details: PC-3, 48 h, read-out: GI
Outline: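 MTT assay. Suspension or adherent cells were exposed to compound for 48 h. OD was read at 570 nm (reference 620 nm), with untreated control OD set as 100% viability. Results are percent growth inhibition, mean ± SD of three independent experiments.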

MDA-MB-435 = test: Growth inhibition of human MDA-MB-435 cells at 50 uM after 48 hrs by MTT assay; details: MDA-MB-435, 48 h, read-out: GI
Outline: (§1)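 Single-concentration MTT screen at 50 µM over 48 h in 96-well plates. Compounds giving >50% inhibition were rescreened at 30 µM. OD read at 570 nm, reference 620 nm. Result expressed as % growth inhibition versus untreated control. Mitomycin C, adriamycin or 5-fluorouracil used as positive controls. Mean ± SD of three independent experiments.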

PC-3 [2] = test: Growth inhibition of human PC3 cells at 50 uM after 48 hrs by MTT assay; details: PC-3, 48 h, read-out: GI; outline: as §1
HL-60 = test: Growth inhibition of human HL60 cells at 50 uM after 48 hrs by MTT assay; details: HL-60, 48 h, read-out: GI; outline: as §1
MIA PaCa-2 = test: Growth inhibition of human MIAPaCa2 cells at 50 uM after 48 hrs by MTT assay; details: MIA PaCa-2, 48 h, read-out: GI; outline: as §1
Caco-2 = test: Growth inhibition of human Caco2 cells at 50 uM after 48 hrs by MTT assay; details: Caco-2, 48 h, read-out: GI; outline: as §1
MCF7 = test: Growth inhibition of human MCF7 cells at 50 uM after 48 hrs by MTT assay; details: MCF7, 48 h, read-out: GI; outline: as §1
ASPC1 = test: Growth inhibition of human AsPC1 cells at 50 uM after 48 hrs by MTT assay; details: ASPC1, 48 h, read-out: GI; outline: as §1

SMILES: CO[C@@]12[C@H](COC(N)=O)C3=C(C(=O)C(C)=C(N)C3=O)N1C[C@@H]1N[C@@H]12 [MITOMYCIN]
- inhibition of growth at 10 µM (PC-3 [1]): 68%

SMILES: CC1(C)CCc2cc(C(=O)/C=C/c3ccccc3Cl)c3c(c2O1)CCC(C)(C)O3
- inhibition of growth at 50 µM (MDA-MB-435): 33%
- inhibition of growth at 50 µM (PC-3 [2]): 52%
- inhibition of growth at 50 µM (HL-60): 41%
- inhibition of growth at 50 µM (MIA PaCa-2): 31%
- inhibition of growth at 50 µM (Caco-2): 11%
- inhibition of growth at 50 µM (MCF7): 9%
- inhibition of growth at 50 µM (ASPC1): 15%

SMILES: CC1(C)CCc2cc(C(=O)/C=C/c3ccc(F)cc3)c3c(c2O1)CCC(C)(C)O3
- inhibition of growth at 50 µM (MDA-MB-435): 52%
- inhibition of growth at 50 µM (PC-3 [2]): 59%
- inhibition of growth at 50 µM (HL-60): 38%
- inhibition of growth at 50 µM (MIA PaCa-2): 38%
- inhibition of growth at 50 µM (Caco-2): 12%
- inhibition of growth at 50 µM (MCF7): 17%
- inhibition of growth at 50 µM (ASPC1): 28%

SMILES: COc1cc(OC)c(/C=C/C(=O)c2cc3c(c4c2OC(C)(C)CC4)OC(C)(C)CC3)c(OC)c1
- inhibition of growth at 50 µM (MDA-MB-435): 32%
- inhibition of growth at 50 µM (PC-3 [2]): 62%
- inhibition of growth at 50 µM (HL-60): 77%
- inhibition of growth at 50 µM (MIA PaCa-2): 27%
- inhibition of growth at 50 µM (Caco-2): 17%
- inhibition of growth at 50 µM (MCF7): 26%
- inhibition of growth at 50 µM (ASPC1): 5%

SMILES: COc1ccc(OC)c(/C=C/C(=O)c2cc3c(c4c2OC(C)(C)CC4)OC(C)(C)CC3)c1
- inhibition of growth at 50 µM (MDA-MB-435): 52%
- inhibition of growth at 50 µM (PC-3 [2]): 36%
- inhibition of growth at 50 µM (HL-60): 27%
- inhibition of growth at 50 µM (MIA PaCa-2): 17%
- inhibition of growth at 50 µM (Caco-2): 23%
- inhibition of growth at 50 µM (MCF7): 15%
- inhibition of growth at 50 µM (ASPC1): 2%

SMILES: CC1(C)CCc2cc(C(=O)/C=C/c3cccc(Cl)c3)c3c(c2O1)CCC(C)(C)O3
- inhibition of growth at 50 µM (MDA-MB-435): 54%
- inhibition of growth at 50 µM (PC-3 [2]): 59%
- inhibition of growth at 50 µM (HL-60): 60%
- inhibition of growth at 50 µM (MIA PaCa-2): 24%
- inhibition of growth at 50 µM (Caco-2): 31%
- inhibition of growth at 50 µM (MCF7): 16%
- inhibition of growth at 50 µM (ASPC1): 24%
